Results on four compounds are retold here after BindingDB's records for doi:10.1016/j.ejmech.2013.06.039 (University of Salerno, 2013).

The target of test [1] is T1, Polyunsaturated fatty acid 5-lipoxygenase (Homo sapiens, UniProt P09917).
T1 sequence (P09917 whole entry): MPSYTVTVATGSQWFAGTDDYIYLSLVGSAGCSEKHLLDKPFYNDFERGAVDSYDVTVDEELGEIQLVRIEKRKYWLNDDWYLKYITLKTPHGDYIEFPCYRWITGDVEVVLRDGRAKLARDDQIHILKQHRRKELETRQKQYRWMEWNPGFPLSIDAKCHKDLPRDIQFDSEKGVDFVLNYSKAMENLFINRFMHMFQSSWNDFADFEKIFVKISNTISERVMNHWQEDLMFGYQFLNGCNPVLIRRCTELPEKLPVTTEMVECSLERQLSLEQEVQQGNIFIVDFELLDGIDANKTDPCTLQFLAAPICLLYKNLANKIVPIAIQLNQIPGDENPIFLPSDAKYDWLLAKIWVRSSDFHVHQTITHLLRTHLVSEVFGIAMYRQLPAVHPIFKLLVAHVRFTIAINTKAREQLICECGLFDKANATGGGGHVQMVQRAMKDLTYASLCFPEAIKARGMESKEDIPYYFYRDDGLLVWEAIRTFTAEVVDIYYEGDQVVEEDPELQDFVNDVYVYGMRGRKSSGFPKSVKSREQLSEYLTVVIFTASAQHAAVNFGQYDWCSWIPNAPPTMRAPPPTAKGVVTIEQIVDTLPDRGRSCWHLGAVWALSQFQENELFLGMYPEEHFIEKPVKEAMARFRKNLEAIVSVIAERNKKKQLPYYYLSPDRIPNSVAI
The experiment in a line: Inhibition of human recombinant 5-LO expressed in Escherichia coli BL21 using arachidonic acid as substrate after 10 mins. Summed up: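 Purified 5-LO was diluted in PBS/EDTA and pre-incubated with compound for 5–10 min at 4 °C, then pre-warmed for 30 s at 37 °C. The reaction was started with 2 mM CaCl₂ plus AA, run 10 min at 37 °C and stopped with ice-cold methanol. Products were analysed by HPLC.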

Test [2] has as its target T1, Polyunsaturated fatty acid 5-lipoxygenase. Put plainly: Inhibition of 5-LO in human PMNL using arachidonic acid as substrate preincubated for 15 mins. Summed up: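 PMNL were isolated from buffy coats by dextran sedimentation, Nycoprep centrifugation and hypotonic lysis of erythrocytes, then resuspended in PBS pH 7.4 with 1 mg/mL glucose and 1 mM CaCl₂. Cells were pre-incubated with compound for 15 min at 37 °C, then stimulated with A23187 plus AA for 10 min at 37 °C. 15-LO comes from eosinophils and 12-LO from adhering platelets in the preparation. After methanol/HCl stop and PGB₁ addition, metabolites were extracted and quantified by HPLC. Mean ± S.E.M., n = 3–4.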

A value given as a limit tells only on which side of the number the result lay.

As a reminder, the IC50 is the concentration needed to halve the response being measured.

As for `O=C1C=C(Cc2ccccc2)C(=O)CC1=O`, the IC50 in test [1] and in test [2] was greater than 10 µM throughout.

For the compound `O=C1CC(=O)C(=O)C(CC2CCCCC2)C1=O`, the IC50 in test [1] and in test [2] was greater than 10 µM throughout.

As for `COC1=CC(=O)C(=O)C(Cc2ccc3ccccc3c2)C1=O` (stereo not drawn), the IC50 in test [1] and in test [2] was greater than 10 µM each time.

With `COC1=CC(=O)C(=O)C(Cc2ccccc2)C1=O` (stereo not drawn), the IC50 in test [1] and in test [2] was greater than 10 µM throughout.
